Bioassay records as filed in PubChem BioAssay.
Most compounds without a hit are left out; they make up all but 1.3% or so of the library.
PME-1 primary = blocks human protein phosphatase methylesterase 1; Q9Y570; recombinant PME-1, FP-Rh probe fluorescence polarization; inhibition, % at 5.9 µM; 320,000 compounds, 0.53% hits; AID 2130;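 active = inhibition above the campaign mean of all compounds plus 3 SD, cut at about 26% in these data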;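 also: competitive labeling of PME-1 active site by serine hydrolase directed probe; inhibitors block probe labeling so polarization falls and inhibition rises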
Fam108B inh = Fam108B inhibition, counter-screen for RBBP9 inhibitors; inhibition, % at 9.51 µM; 300,000 compounds, 0.33% hits; recombinant Fam108B, FP-Rh probe fluorescence polarization; AID 1947;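 active = inhibition above the screen mean inhibition plus 3 SD, computed separately per campaign, cut at about 18% in these data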;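 also: inhibitors lower polarization as less probe binds the enzyme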
RBBP9 inh = inhibitors of human serine hydrolase RBBP9; O75884; recombinant RBBP9, FP-Rh probe fluorescence polarization; inhibition, % at 7.94 µM; 220,000 compounds, 0.2% hits;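 active = inhibition above the campaign mean of all tested compounds plus 3 SD, cut at about 14% in these data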
Target sequence (O75884 whole entry, looked up): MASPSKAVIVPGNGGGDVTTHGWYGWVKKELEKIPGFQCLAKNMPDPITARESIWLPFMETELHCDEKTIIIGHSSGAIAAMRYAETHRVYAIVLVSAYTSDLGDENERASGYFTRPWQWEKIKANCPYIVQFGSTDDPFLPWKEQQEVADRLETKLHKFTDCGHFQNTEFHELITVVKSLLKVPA
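System: RBBP9 protein | Quantity: 2.5 µM RBBP9 dispensing solution, before mixing | Reagent: FP-Rh probe, 375 nM dispensing solution | Timing: Enzyme-compound preincubation 30 min, then probe labeling 45 min, 25 °C | Measured by: Fluorescence polarization | Read-out: % inhibition | Replication: One well per compound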
PAD4 inh = inhibitors of human PAD4; AID 485272; recombinant PAD4, RCA probe fluorescence polarization; inhibition, % at 6.36 µM; 330,000 compounds, 0.41% hits; Q9UM07;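 active = percent inhibition above a cutoff equal to the mean of all tested compounds plus 3 SD, cut at about 15% in these data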
LYPLA2 counter = counter-screen for PME1 inhibitors: inhibitors of human LYPLA2; O95372; inhibition, % at 5.9 µM; recombinant LYPLA2, FP-Rh probe fluorescence polarization; 320,000 compounds, 0.38% hits;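 active = inhibition above the screen-wide mean plus 3 SD, limit set per campaign, cut at about 26% in these data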
Target sequence (O95372 whole entry, looked up): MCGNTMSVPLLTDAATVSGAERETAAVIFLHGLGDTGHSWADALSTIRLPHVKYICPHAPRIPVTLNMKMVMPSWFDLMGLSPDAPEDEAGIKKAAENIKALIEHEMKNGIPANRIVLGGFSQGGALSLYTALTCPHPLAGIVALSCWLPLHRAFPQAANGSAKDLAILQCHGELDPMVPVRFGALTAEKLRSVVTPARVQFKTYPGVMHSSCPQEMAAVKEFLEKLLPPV
LYPLA1 counter = counter-screen for PME1 inhibitors: inhibitors of human LYPLA1; O75608; recombinant LYPLA1, FP-Rh probe fluorescence polarization; inhibition, % at 5.9 µM; 320,000 compounds, 0.16% hits;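 active = inhibition above the mean of all tested compounds plus 3 SD, set per campaign, cut at about 14% in these data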;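 also: inhibitors block serine hydrolase probe labeling of LYPLA1 so polarization falls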
LYPLA2 confirm = LYPLA2 (human) inhibition, confirmation counter-screen | shares compounds with LYPLA2 counter | recombinant LYPLA2, FP-Rh probe fluorescence polarization | inhibition, % at 5.9 µM | 1,100 compounds, 72% hits;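 active = mean inhibition across replicates above the hit cutoff set in the primary screen, cut at about 26% in these data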;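 also: blocked labeling of the enzyme by serine hydrolase FP-Rh probe lowers polarization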
LYPLA2 gel ABPP = LYPLA2 (human) inhibition, late stage results | shares compounds with LYPLA2 counter | rhLYPLA2 in mouse brain proteome, gel ABPP FP-Rh | inhibition, % at 20 µM | 150 compounds, 30% hits | AID 652029;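 active = inhibition of LYPLA2 enzyme probe labeling above about 50%, limit read from the data; inactive = inhibition below that limit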;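 also: loss of FP-Rh probe labeling of the LYPLA2 gel band measured as band density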
Hits are given with their value; - = inactive; . = no result given.

SMILES | PME-1 primary | Fam108B inh | RBBP9 inh | PAD4 inh | LYPLA2 counter | LYPLA1 counter | LYPLA2 confirm | others
O=C(NCc1cccc(Cl)c1)c1cc(COc2ccc3ncccc3c2)on1 | - | - | - | - | 39 | - | 36
CCC1CCCCN1C(=S)NC1CCCCC1 (configuration not stated) | - | - | - | - | - | - | .
Cc1nc(Nc2ccc(C(=O)O)cc2)nc(Nc2ccc(C(=O)O)cc2)c1[N+](=O)[O-] | - | - | - | - | - | - | .
COc1ccc(C(=O)CCC(=O)N2CCN(c3ccc([N+](=O)[O-])cc3)CC2)cc1 | - | - | . | - | 29 | - | -
Cc1ccc(F)cc1CNC(=O)c1cc(COc2ccc3ncccc3c2)on1 | - | - | - | - | 46 | - | 54 | LYPLA2 gel ABPP=-
O=[N+]([O-])c1cccnc1SCc1c(F)cccc1Cl | - | - | - | - | 32 | - | 38
COc1ccc(NC(=O)CSc2nnc(C)c3ccccc23)cc1 | - | - | . | - | 32 | - | -
COC(=O)c1sc2nc(C)cc(C)c2c1N | - | - | - | - | - | - | .
O=C(NNc1ccccc1[N+](=O)[O-])Nc1ccccc1 | - | - | - | - | 28 | - | -
COc1ccc(N2CCN(C(=O)COC(=O)c3ccc(-n4nc(C)cc4C)cc3)CC2)cc1 | - | . | . | - | 43 | - | 40
O=[N+]([O-])c1ccc(Sc2ccc(Cl)c(Cl)c2)nc1 | - | - | - | - | 40 | - | 31
Cc1cccc(NC(=S)N2CCN(C(=O)c3ccco3)CC2)c1 | - | - | . | - | - | - | .
NS(=O)(=O)c1ccc(O)c(N2C(=O)c3cccc4c(C(=O)c5ccccc5)ccc(c34)C2=O)c1 | . | . | - | . | . | . | .
CC(=O)Nc1ccc(CN2CCN(c3cccc(C(F)(F)F)c3)CC2)cc1 | - | - | - | - | 55 | - | 58 | LYPLA2 gel ABPP=-
c1ccc(OCCN2CCN(Cc3nc(-c4ccc5c(c4)OCO5)no3)CC2)cc1 | - | - | - | - | 26 | - | -
Cc1ccc(C(=O)Nc2ccc(N3CCN(C(=O)c4ccco4)CC3)cc2)c(Cl)c1 | - | - | . | - | 42 | - | 31
CC(C)c1ccc(N(CC(=O)NC(C)(C)C)C(=O)CCC(=O)Nc2nccs2)cc1 | - | - | . | - | - | - | .
CC(=O)c1ccc(N2CCN(C(=O)c3ccc(Cn4c(=S)[nH]c5ccc(N6CCOCC6)cc5c4=O)cc3)CC2)cc1 | - | - | - | - | 44 | - | 34
O=C(Cc1ccc(-n2c(=O)[nH]c3ccsc3c2=O)cc1)N1CCN(c2ccc(Cl)cc2)CC1 | - | - | - | - | 31 | - | 29
C=CCc1ccccc1OCC(O)CN1CCN(CCN2C(=O)c3cccc4cccc(c34)C2=O)CC1 (configuration not stated) | - | - | - | - | 27 | - | 37
CCC/C(C)=N/NC(=O)c1ccccc1O | - | - | - | - | - | - | .
Cc1ncc([N+](=O)[O-])n1CC(=O)Nc1ccc(F)c(Cl)c1 | - | - | . | - | 34 | - | 61 | LYPLA2 gel ABPP=-
O=C(Nc1ccc(Cl)cc1)Nc1ccc(N2CCOCC2)cc1 | - | - | - | - | - | - | .
Cc1ccc(N(CC(=O)NCc2ccco2)C(=O)CCC(=O)Nc2nccs2)c(C)c1 | - | - | . | - | - | - | .
CC(=O)Oc1ccc2c(C)cc(=O)oc2c1 | - | - | - | - | - | - | .
Nc1nc(N2CCN(C/C=C/c3ccccc3)CC2)nc2ccccc12 | - | - | - | - | 42 | - | 39
CCOC(=O)CSc1nnc(CSc2nc3sc4c(c3c(=O)[nH]2)CCC4)n1C | - | - | - | - | - | - | .
Cc1ccccc1C(=O)Nc1ccc(N2CCN(C(=O)c3ccco3)CC2)cc1 | - | - | . | - | - | - | .
COc1ccc(N2CCN(C(=O)CSc3ccc([N+](=O)[O-])cc3)CC2)cc1 | - | - | - | - | 54 | - | 49
